Experimental data taken from ChEMBL document CHEMBL4020840, “Synthesis and Biological Evaluation of Selenium-Containing 4-Anilinoquinazoline Derivatives as Novel Antimitotic Agents” (J Med Chem, 2018).

Experiments:
A549 [1] = assay: Induction of apoptosis in human A549 cells assessed as live cells at 2 nM after 24 hrs by Annexin V-FITC/propidium iodide staining based flow cytometry (reference value: 98.84%); format: functional
[2] = Selectivity index, ratio of IC50 for human LO2 cells to IC50 for human A549 cells; format: functional
Outline: (§1)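 MTT assay in normal cells and A549: seeding at 5 × 10³ cells/well for 24 h, 48 h compound exposure, then 5 mg/mL MTT for 4 h, DMSO solubilisation and absorbance at 570 nm. IC50 values came from dose–response curves of at least three independent experiments. Selectivity ratio = IC50 in normal cells / IC50 in A549.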

[3] = Selectivity index, ratio of IC50 for HLF to IC50 for human A549 cells; outline: as §1
A549 [4] = assay: Growth inhibition of human A549 cells after 48 hrs by MTT assay; format: functional, cell-based; conditions: A549, 48 h
HCT-116 = assay: Growth inhibition of human HCT116 cells after 48 hrs by MTT assay; format: functional, cell-based; conditions: HCT-116, 48 h
Outline: (§2)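 MTT assay: log-phase cells plated at 5 × 10³/well for 24 h, then exposed to a range of test concentrations for 48 h. MTT (5 mg/mL) added for 4 h, formazan dissolved in DMSO, absorbance read at 570 nm. IC50 is the concentration giving 50% growth inhibition, from dose-response curves; at least three independent experiments, mean ± SE.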

HepG2 = assay: Growth inhibition of human HepG2 cells after 48 hrs by MTT assay; format: functional, cell-based; conditions: HepG2, 48 h; outline: as §2
MDA-MB-231 = assay: Growth inhibition of human MDA-MB-231 cells after 48 hrs by MTT assay; format: functional, cell-based; conditions: MDA-MB-231, 48 h; outline: as §2
LoVo = assay: Growth inhibition of human LoVo cells after 48 hrs by MTT assay; format: functional, cell-based; outline: as §2
RKO = assay: Growth inhibition of human RKO cells after 48 hrs by MTT assay; format: functional, cell-based; outline: as §2
MCF7 = assay: Antiproliferative activity against human MCF7 cells after 48 hrs by MTT assay; format: functional, cell-based; conditions: MCF7, 48 h; outline: as §2
HeLa = assay: Antiproliferative activity against human HeLa cells after 48 hrs by MTT assay; format: functional, cell-based; outline: as §2
MGC-803 = assay: Antiproliferative activity against human MGC803 cells after 48 hrs by MTT assay; format: functional, cell-based; conditions: MGC-803, 48 h; outline: as §2
A549/CDDP = assay: Growth inhibition of human A549/CDDP cells after 48 hrs by MTT assay; format: functional, cell-based; outline: as §2
[5] = Growth inhibition of human HepG2/DOX cells after 48 hrs by MTT assay; format: functional, cell-based; outline: as §2
[6] = Resistance factor, ratio of IC50 for human A549/CDDP cells to IC50 for human A549 cells; format: functional
Outline: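 MTT assay: log-phase cells were seeded at 5 × 10³/well for 24 h, then exposed to a concentration series for 48 h. MTT (5 mg/mL) was added for 4 h, formazan was dissolved in DMSO, and A570 was read. IC50 values came from dose–response curves of at least three independent experiments. Resistance factor = IC50 in the resistant line / IC50 in the parental sensitive line.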

[7] = Inhibition of porcine brain tubulin polymerization measured every 60 secs for 90 mins by DAPI staining based fluorescence assay; design: species or system Sus scrofa
Outline: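 Purified tubulin was tested in a kit assay. Final buffer: 80 mM PIPES sesquisodium (pH 6.9), 2.0 mM MgCl₂, 0.5 mM EGTA, 1 mM GTP, 10.2% glycerol. Compound (0.1–10 μM) was prewarmed at 37 °C for 1 min before tubulin was added. DAPI reporter fluorescence (ex 340 / em 410 nm) was read every 60 s for 90 min. Area under the curve gave percent inhibition versus control and the IC50.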

[8] = Antiproliferative activity against HLF after 48 hrs by MTT assay; format: cell-based; conditions: Homo sapiens; outline: as §2
A549 [9] = assay: Cell cycle arrest in human A549 cells assessed as accumulation at G2/M phase at 4 nM up to 24 hrs by propidium iodide staining based flow cytometry (reference value: 10.13%); format: functional
Outline: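 A549 seeded in six-well plates at 3 × 10⁵ cells/well and treated for 12 or 24 h; vehicle 0.01% DMSO. Cells fixed overnight in ice-cold 70% ethanol, treated with RNase A at 37 °C for 30 min, then stained with PI at 4 °C for 30 min. About 10 000 events acquired by flow cytometry at 488 nm; three experiments.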

A549 [10] = assay: Induction of apoptosis in human A549 cells assessed as early apoptotic cells at 2 nM after 24 hrs by Annexin V-FITC/propidium iodide staining based flow cytometry (reference value: 0.98%); format: functional
A549 [11] = assay: Induction of apoptosis in human A549 cells assessed as late apoptotic cells at 2 nM after 24 hrs by Annexin V-FITC/propidium iodide staining based flow cytometry (reference value: 0.08%); format: functional
A549 [12] = assay: Induction of apoptosis in human A549 cells assessed as necrotic cells at 2 nM after 24 hrs by Annexin V-FITC/propidium iodide staining based flow cytometry (reference value: 0.10%); format: functional
A549 [13] = assay: Induction of apoptosis in human A549 cells assessed as live cells at 4 nM after 24 hrs by Annexin V-FITC/propidium iodide staining based flow cytometry (reference value: 98.84%); format: functional
A549 [14] = assay: Induction of apoptosis in human A549 cells assessed as early apoptotic cells at 4 nM after 24 hrs by Annexin V-FITC/propidium iodide staining based flow cytometry (reference value: 0.98%); format: functional
A549 [15] = assay: Induction of apoptosis in human A549 cells assessed as late apoptotic cells at 4 nM after 24 hrs by Annexin V-FITC/propidium iodide staining based flow cytometry (reference value: 0.08%); format: functional
A549 [16] = assay: Induction of apoptosis in human A549 cells assessed as necrotic cells at 4 nM after 24 hrs by Annexin V-FITC/propidium iodide staining based flow cytometry (reference value: 0.10%); format: functional
A549 [17] = assay: Induction of apoptosis in human A549 cells assessed as live cells at 2 nM after 48 hrs by Annexin V-FITC/propidium iodide staining based flow cytometry (reference value: 98.49%); format: functional
A549 [18] = assay: Induction of apoptosis in human A549 cells assessed as early apoptotic cells at 2 nM after 48 hrs by Annexin V-FITC/propidium iodide staining based flow cytometry (reference value: 1.48%); format: functional
A549 [19] = assay: Induction of apoptosis in human A549 cells assessed as late apoptotic cells at 2 nM after 48 hrs by Annexin V-FITC/propidium iodide staining based flow cytometry (reference value: 0.03%); format: functional
A549 [20] = assay: Induction of apoptosis in human A549 cells assessed as necrotic cells at 2 nM after 48 hrs by Annexin V-FITC/propidium iodide staining based flow cytometry relative to control; format: functional
A549 [21] = assay: Induction of apoptosis in human A549 cells assessed as live cells at 4 nM after 48 hrs by Annexin V-FITC/propidium iodide staining based flow cytometry (reference value: 98.49%); format: functional
A549 [22] = assay: Induction of apoptosis in human A549 cells assessed as early apoptotic cells at 4 nM after 48 hrs by Annexin V-FITC/propidium iodide staining based flow cytometry (reference value: 1.48%); format: functional
A549 [23] = assay: Induction of apoptosis in human A549 cells assessed as late apoptotic cells at 4 nM after 48 hrs by Annexin V-FITC/propidium iodide staining based flow cytometry (reference value: 0.03%); format: functional
A549 [24] = assay: Induction of apoptosis in human A549 cells assessed as necrotic cells at 4 nM after 48 hrs by Annexin V-FITC/propidium iodide staining based flow cytometry relative to control; format: functional
L02 = assay: Antiproliferative activity against human LO2 cells after 48 hrs by MTT assay; format: cell-based; conditions: L02, 48 h; outline: as §2
BJ = assay: Antiproliferative activity against human BJ cells after 48 hrs by MTT assay; format: cell-based; outline: as §2
[25] = Selectivity index, ratio of IC50 for human BJ cells to IC50 for human A549 cells; format: functional; outline: as §1

## Cc1nc(N(C)c2ccc([Se]C#N)cc2)c2ccccc2n1
A549 [1]
  Activity: 82.96%
[2]
  Ratio IC50: 4.1
[3]
  Ratio IC50: 4.6
A549 [4]
  IC50: 11 nM
HCT-116
  IC50: 15 nM
HepG2
  IC50: 9 nM
MDA-MB-231
  IC50: 20 nM
LoVo
  IC50: 32 nM
RKO
  IC50: 9 nM
MCF7
  IC50: 19 nM
HeLa
  IC50: 9 nM
MGC-803
  IC50: 12 nM
A549/CDDP
  IC50: 32 nM
[5]
  IC50: 29 nM
[6]
  Ratio IC50: 3.56
[7]
  IC50: 3.12 µM
[8]
  IC50: 41 nM
A549 [9]
  Activity: 69.69%
A549 [10]
  Activity: 13.55%
A549 [11]
  Activity: 2.38%
A549 [12]
  Activity: 1.11%
A549 [13]
  Activity: 64.96%
A549 [14]
  Activity: 27.46%
A549 [15]
  Activity: 5.58%
A549 [16]
  Activity: 1.77%
A549 [17]
  Activity: 74.73%
A549 [18]
  Activity: 17.56%
A549 [19]
  Activity: 5.78%
A549 [20]
  Activity: 1.94%
A549 [21]
  Activity: 40.54%
A549 [22]
  Activity: 21.45%
A549 [23]
  Activity: 29.41%
A549 [24]
  Activity: 7.59%
L02
  IC50: 37 nM
BJ
  IC50: 33 nM
[25]
  Ratio IC50: 3.7
